Assay results taken from article PMC2215654 (The Journal of General Physiology, 1984).
Like-named read-outs stand apart in the source and are kept apart here.

Assays:
[1] = system: red cells (net chloride permeability); test: Net KCl flux with valinomycin into low chloride medium, 0C; type: cell-based, human
Method in brief: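 Nystatin-treated high-Cl cells were washed in 150K, then 10K-Hi. Net K+ efflux was measured at 0°C, 0.1% hematocrit, in 10K-Hi with 1.33% ethanol, started by adding graded valinomycin, with or without 10 uM DIDS. K+ was read by flame photometry and taken as net KCl efflux. PK/PCl came from Goldman-equation fits, with PK linear in valinomycin and PK = 0.5 PRb.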

[2] = system: red cells (valinomycin-induced Rb+ exchange); test: 86Rb exchange with valinomycin, 0C; type: cell-based, human
Method in brief: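 Human red cells washed in 150 mM NaCl, 2 mM KCl, 20 mM HEPES pH 7.4, then loaded 17 h at 37°C (50% hematocrit) with ~5 uCi/ml 86Rb in 5 mM adenosine/chloramphenicol buffer. Efflux ran at 0°C, 0.1% hematocrit, in 48 mM NaCl/112 mM KCl/5 mM HEPES pH 7.2 with 1.33% ethanol. Valinomycin was added last, with or without 10 uM DIDS. Timed samples were centrifuged to give the efflux rate constant.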

[3] = molecular target: T1, human erythrocyte anion exchange protein (band 3) (Homo sapiens, UniProt P02730); test: H2DIDS inhibition of chloride exchange in resealed ghosts with Cli < Clo, 0C; type: cell-based
T1 sequence (P02730 1-911): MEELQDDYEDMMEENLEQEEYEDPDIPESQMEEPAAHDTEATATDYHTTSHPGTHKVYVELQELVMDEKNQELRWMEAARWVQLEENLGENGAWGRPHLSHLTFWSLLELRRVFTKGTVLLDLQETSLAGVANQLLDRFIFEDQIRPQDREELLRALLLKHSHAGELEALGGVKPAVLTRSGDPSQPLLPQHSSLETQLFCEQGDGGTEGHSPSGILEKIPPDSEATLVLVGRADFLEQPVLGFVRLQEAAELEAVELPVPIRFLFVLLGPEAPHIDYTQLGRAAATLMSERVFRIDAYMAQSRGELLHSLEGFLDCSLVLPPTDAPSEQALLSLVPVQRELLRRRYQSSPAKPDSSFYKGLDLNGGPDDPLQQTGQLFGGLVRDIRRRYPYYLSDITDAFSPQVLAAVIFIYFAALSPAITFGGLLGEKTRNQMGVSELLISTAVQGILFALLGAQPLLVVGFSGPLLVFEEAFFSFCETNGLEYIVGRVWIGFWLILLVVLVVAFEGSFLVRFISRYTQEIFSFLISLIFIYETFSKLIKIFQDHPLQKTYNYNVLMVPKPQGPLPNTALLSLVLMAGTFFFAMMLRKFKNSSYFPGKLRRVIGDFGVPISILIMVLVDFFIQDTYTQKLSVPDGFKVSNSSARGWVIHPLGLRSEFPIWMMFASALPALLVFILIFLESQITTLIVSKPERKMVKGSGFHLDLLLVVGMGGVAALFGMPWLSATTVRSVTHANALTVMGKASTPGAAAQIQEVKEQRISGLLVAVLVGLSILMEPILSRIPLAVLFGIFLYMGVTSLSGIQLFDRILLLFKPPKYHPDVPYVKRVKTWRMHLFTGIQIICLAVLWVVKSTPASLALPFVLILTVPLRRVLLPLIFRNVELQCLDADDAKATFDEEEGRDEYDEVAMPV
Method in brief: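 Washed cells were lysed at 0°C in 3.5 mM acetic acid, 4 mM MgSO4, 1 mM EGTA. Tris/KCl/sodium citrate was added for 10 or 60 mM internal Cl; after 10 min at 0°C, ghosts were resealed 45 min at 37°C. They were washed in 60 mM NaCl, 60 mM Na citrate, 5 mM HEPES, 5 mM glucose, MgSO4, pH 7.2. 36Cl efflux with graded H2DIDS was measured at 0°C; ID50 came from Dixon-plot x-intercepts.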

[4] = molecular target: T1, human erythrocyte anion exchange protein (band 3); type: cell-based; details: Table III mean
Method in brief: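 Washed cells in 60K-Hi (pH 7.2) were pretreated 45 min at 37°C, 10% hematocrit, with 2.5 uM (low pH) or 5 uM (high pH) H2DIDS. They were albumin-washed, nystatin-treated (75 ug/ml, 10 min each in 60K-Hi then 60K-Lo, 0°C) and washed into 60K-Lo at pH 7.2 or 9.0. 36Cl efflux with graded H2DIDS and Cl ratios were measured at 0°C in those media. ID50 came from Dixon-plot x-intercepts.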

`O=S(=O)(O)c1cc(N=C=S)ccc1C=Cc1ccc(N=C=S)cc1S(=O)(=O)O` [DIDS, 4,4'-diisothiocyano-stilbene-2,2'-disulfonic acid] was tested, and the “plateau net KCl efflux” value ([1]; in the presence of 10 uM DIDS, high valinomycin concentrations) was “greatly reduced”, the “effect on Rb+ exchange” value ([2]; DIDS 10 uM, valinomycin-induced Rb+ exchange) was “no significant effect” and the PRb ([2]; Fig. 7, 10 uM valinomycin with 10 uM DIDS present) was 0.09216 mmol/kg Hb - min - mM.
`O=S(=O)(O)c1cc(N=C=S)ccc1CCc1ccc(N=C=S)cc1S(=O)(=O)O` [H2DIDS, 4,4'-diisothiocyano-1,2-diphenylethane-2,2'-disulfonic acid] was tested, and the “ID50* (no chloride gradient), mean” value ([3]; Table II mean, extracellular Cl 60 mM, intracellular Cl ~60 mM, 0C) was 0.15 AM, the “ID50 (with chloride gradient Clo > Cli), mean” value ([3]; Table II mean, intracellular Cl averaged 27.8 mM, mean Clo/Cli 2.35, 0C) was 0.21 AM and the “ID50/ID50*, mean” value ([3]; Table II mean, mean Clo/Cli 2.35) was 1.41. The “increase in ID50 caused by high pH” value ([3]; pH 9.0 versus pH 7.2, chloride ratio nearly invariant with pH) was 30%, the “ID50* (no chloride gradient), mean” value ([4]; extracellular Cl 60 mM, intracellular Cl ~60 mM, 0C) was 0.24 AM and the “ID50 (chloride gradient induced by increasing pH), mean” value ([4]; intracellular Cl averaged 14.4 mM, mean Clo/Cli 4.66, 0C) was 0.47 AM. For the same compound, the “ID50/ID50*, mean” value ([4]; mean Clo/Cli 4.66) was 2.00.
`CC(C)[C@@H]1NC(=O)[C@H](C)OC(=O)[C@@H](C(C)C)NC(=O)[C@@H](C(C)C)OC(=O)[C@H](C(C)C)NC(=O)[C@H](C)OC(=O)[C@@H](C(C)C)NC(=O)[C@@H](C(C)C)OC(=O)[C@H](C(C)C)NC(=O)[C@H](C)OC(=O)[C@@H](C(C)C)NC(=O)[C@@H](C(C)C)OC1=O` [valinomycin] showed a PK/PCl ratio ([1]; 10 uM valinomycin, 10K-Hi medium, assuming PK = 0.5 PRb) of 33, a PK/PCl ratio ([1]; valinomycin, other experiments, medium with 150 mM NaCl and 10 mM KCl) greater than 20 and a PRb ([2]; Fig. 7, control cells, 10 uM valinomycin) of 0.09134 mmol/kg Hb - min - mM.
